PubChem BioAssay AID652260 (The Scripps Research Institute Molecular Screening Center, 2013)
The whole screen tested about 3,500 compounds, of which about 1,000 (29%) were called active.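 Rule for the calls: active = activation above its plate's cutoff, the mean activation of tested wells plus 3 SD (cut at about 7.9% in these data); inactive = the rest.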 The list is a sample of the results.

Assay: SMARCA2 (BRM) function activators, confirmation, cell-based, luminescence, triplicate (AID 652260)
Settings: MG213 cells, MMTV-luciferase with dexamethasone, overnight, at 9.1 µM, active compounds read high, DMSO wells 0%, reference activator 100%, MG213 cells expressing E1A, Rb sequestered
Procedure, shortened: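 Assay system: MG213 MMTV-luciferase reporter cells; Quantity: 600 cells in each well; Incubation: compound exposure 24 h at 37 °C after 1-day dexamethasone priming; Read-out basis: % activation relative to DMSO and positive-control wells; Measured by: OneGlo luminescence, 15 min room-temperature incubation; Benchmarks: DMSO wells as low control, reference activator compound as high.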

activation, inactive:
O=C(Nc1nnc(CCc2ccccc2)s1)C1CCCO1 (stereo not drawn) 1.02%
CC1(C(=O)NS(=O)(=O)C2CC2)CCCN(C(=O)CSc2ccccc2)C1 (stereo not drawn) 1.21%
Cc1ccc(-c2nc3ccc(Cl)cn3c2Cc2ccccc2)cc1 3.06%
Cc1noc(C)c1/C=N/Nc1ccc2ccccc2n1 4.24%
COc1cccc(-c2nc3cc(C)ccc3o2)c1 7.4%
Cc1ccsc1-c1nc(CSCC(=O)NCCN2CCCC2)c(C)o1 -0.08%
Cc1ccc(-c2c(C)n([O-])c3c([n+]2=O)CCC3)cc1 6.67%
COc1ccc(C(=O)N/N=c2\oc3ccccc3cc2C(N)=O)cc1 1.59%
CCC1CCC/C1=N\NC(=O)c1ccc(Cl)cc1 (stereo not drawn) 2.31%
CCc1ccc[n+](-c2nc([O-])sc2C=O)c1 -1.34%
CN(C)CCNC(=O)c1ccc(Cl)c2cc3ccccc3nc12 -13.7%
CCCOc1ccc(-c2nc(N)n[nH]2)cc1 4.15%
Cc1cc(-c2n[nH]c(=S)n2/N=C/C(Br)=C/c2ccccc2)n[nH]1 2.39%
Cc1cc(O)c(NC(=O)c2ccc(C)c([N+](=O)[O-])c2)cc1C 5.6%
CC(=O)c1sc(NC(=O)c2ccc(C)cc2)nc1C 6.35%
CCCn1c(=O)c2ccccc2n2c(SCC(=O)/C(C#N)=C(\C)N)nnc12 3.09%
COC(=O)c1ccc(NCc2cc(O)ccc2O)cc1 1.42%
O=C1Cc2cc(S(=O)(=O)Nc3cccc(F)c3)ccc2N1 0.74%
Cn1cccc1/C=N/NC(=O)c1ccc(OC(F)(F)C(F)F)cc1 3.85%
CCCCn1nnnc1C(c1cc2ccccc2o1)N(C)Cc1ccc(Cl)c(Cl)c1 (stereo not drawn) -4.28%
Cc1nnc(NC(=O)Cn2c(=O)sc3ccccc32)s1 -3.31%
CC(C)Cc1nnc(NC(=O)CCNC(=O)c2ccccc2Cl)s1 -0.13%
CCN(CC)CCNC(=O)c1ccc(NC(=O)c2cc(-c3ccncc3)nc3ccccc23)cc1 5.3%
COc1ccc(NC(=O)c2sccc2SCC#N)cc1 0.37%
C1=C(CCNc2ncnc3c2cnn3-c2ccccc2)CCCC1 3.15%
Cc1ccc(S(=O)(=O)NC(C)C(=O)NCc2ccc(Cl)cc2)cc1 (stereo not drawn) -3.9%
O=C(C1CCC1)N1CCN(S(=O)(=O)c2ccc([N+](=O)[O-])cc2)CC1 0.04%
Cc1cc(=O)[nH]c(N/N=C/c2ccc3c(c2)OCCO3)n1 7.09%
O=C(NCc1ccccn1)c1cnc2sccn2c1=O 1.34%
C/C(CC(=O)NC(C)(C)C)=N\NC(=O)c1ccco1 5.29%
COc1ccc(C)cc1S(=O)(=O)N(CC(=O)Nc1cccc([N+](=O)[O-])c1)c1ccc(C)cc1 0.21%
COc1cccc(OCCOc2cccc(/C=N/n3cnnc3)c2)c1 3.85%
CCCSC(=S)NC1CCS(=O)(=O)C1 (stereo not drawn) -0.53%
Cc1noc(C)c1S(=O)(=O)N(C)C[C@H]1Oc2c(NC(=O)Nc3ccc4c(c3)OCO4)cccc2C(=O)N([C@H](C)CO)C[C@@H]1C -2.45%
Cc1ccc(S(=O)(=O)c2c[nH]c3ccc(Cl)cc3c2=O)cc1 0.08%
O=C(Nc1ccc2nccnc2c1)c1ccco1 5.96%
COc1ccc(-c2csc(Cc3nc(O)cs3)n2)cc1 -15.4%
CN(C)CCNC(=O)c1cccc(-c2cnc3c(NC=O)cc(-c4cccc(C(F)(F)F)c4)cn23)c1 -12.7%
CC1CCCCN1C(=S)NCc1ccccc1 (stereo not drawn) 0.99%
CCCn1nc(C(=O)Nc2ccc3nc(C)sc3c2)c2ccccc2c1=O -0.9%
Fc1ccc(/C=N/Nc2nc(-c3cccnc3)nc3ccccc23)cc1 4.27%
CC1CCCCC1NC(=O)CN1CCC(O)(c2ccc3c(c2)OCO3)CC1 (stereo not drawn) -0.84%
O=C(NC1CCCC1)C(=O)c1c[nH]c2ccccc12 4.82%
Cc1ccnc(NC(=O)C2CCN(S(=O)(=O)c3c(C)c(C)cc(C)c3C)CC2)c1 -0.54%
O=C1/C(=C\c2ccc([N+](=O)[O-])cc2)CS(=O)(=O)C/C1=C/c1ccc([N+](=O)[O-])cc1 -15.7%
COc1ccc(S(=O)(=O)NC(C)C(=O)N2CCCCCC2)cc1 (stereo not drawn) -2.64%
O=C(Nc1cccc([N+](=O)[O-])c1)c1ccc2c(c1)OCO2 3.25%
CN1CCN(CCCNC(=O)c2ccc(/C=C3\Oc4ccccc4N(Cc4ccc(Cl)cc4)C3=O)cc2)CC1 3.44%
COc1ccccc1C1=Nc2cccc3cccc(c23)N1 2.63%
CCOc1cc(NC(=S)NCCCOC)c(OCC)cc1NC(=O)c1ccco1 -1.02%
Cc1ccc(NC(=O)C(=O)NCc2ccco2)c(C)c1 0.78%
O=C(CCCCCn1c(=S)[nH]c2ccsc2c1=O)NC1CCCCC1 1.02%
COc1ccc2ccccc2c1CNCc1ccccn1 0.73%

activation, active:
CN(C)C(=S)N=c1ssc(=S)n1Cc1ccco1 15.4%
COc1ccc(-c2cc3ncccc3cn2)cc1 8.92%
CCN(CC)C(=O)c1sc2nc(-c3ccccc3)ccc2c1N 9.6%
CCc1ccc(NC2Nc3cc(C)nn3S2)cc1 (stereo not drawn) 8.74%
NS(=O)(=O)c1ccccc1NC(=O)c1c(O)c2ccccc2[nH]c1=O 12.1%
CC(=O)Nc1cc(-c2ccc(N3CCN(C)CC3)cc2)cn2c(-c3ccc(F)cc3)cnc12 17.5%
Cc1ccc(NC(=O)c2cc3ccccc3o2)cc1 10.6%
Cc1nc(N=C(N)N)nc2c(C)cccc12 40.3%
Cc1cc(C)c2nc(NC(=O)C3CCCO3)sc2c1 (stereo not drawn) 9.52%
Cc1cccc(CSc2ccc(-c3cccs3)nn2)c1 7.87%
Cc1ccc(C(=O)CSc2ccccc2C(=O)O)cc1 16.1%
CC(C)(C)NC(=O)C(CCc1ccccc1)n1c(=O)c(-c2ccccc2)nc2ccccc21 (stereo not drawn) 8.75%
CCc1cc2c(=O)c(-c3ccon3)c(N)oc2cc1OC 14%
Cc1cc(C)n2nc(CNS(=O)(=O)c3c(F)c(F)c(F)c(F)c3F)nc2n1 19.1%
Oc1cccc2ccc(/C=C/c3ccc(Br)s3)nc12 12.9%
CCCC(=O)N1c2ccc(-c3csc(N)n3)cc2CC1C (stereo not drawn) 8.32%
CC(C)(C)c1ccc(NC(=O)NCc2ccco2)cc1 14.5%
O=C(CCCc1ccccc1)NCc1ccccc1 8.8%
Cc1ccc(NC(=O)c2cnc(SCC(=O)NCC3CCCO3)n(C)c2=O)cc1 (stereo not drawn) 9.35%
COc1ccc(N=C(C)c2sc3ccccc3c2O)cc1 9.34%
